Shown are actives, neighbours in structure and some others; about 2.5% of the full set was active somewhere.
Rin1-Abl PPI inh = blocks binding of human Rin1 to Abl. P00519+Q13671. TR-FRET Rin1/Abl binding, biochemical. 0.4% of 360,000 active. AID 588664. inhibition, % at 7.35 µM; in the data active means inhibition above about 5%, passing the limit was not always enough
Arr AP2 block = human beta-arrestin and AP2 interaction inhibition | FITC-arrestin peptide / GST-AP2 beads, flow cytometry; AP2 beta2 appendage carries R879A mutation | inhibition, % at 10 µM | 0.31% of 340,000 active | AID 504490;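 active means inhibition above a set limit, near 3 SD of compounds lacking own fluorescence, cut at about 54% in these data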;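 further: plate controls were DMSO wells for no effect and 5 µM unlabelled arrestin peptide for full effect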
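System: GST-AP2 R879A glutathione beads; medium: PBS, Tween 20 0.05%, BSA 0.1%; reagent: fluorescein-tagged arrestin peptide at 50 nM final; schedule: pre-incubation 12 min, peptide binding 1 h, room temperature; detection: flow cytometry, FL1 (488/535 nm); read-out: inhibition as reduced fluorescein signal on beads, percent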
UHRF1 MBD2 ctr = human UHRF1 methylated DNA binding inhibitors; Q96T88; UHRF1 binding to methylated oligo, TR-FRET; inhibition, % at 4.4 µM; 0.75% of 370,000 active; AID 687016;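 further: UHRF1 SRA domain binding a hemimethylated CpG hairpin DNA probe; 0% = median of test compound wells and 100% = reference inhibitor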
Target sequence (Q96T88 whole entry, looked up, the tested form may be a part): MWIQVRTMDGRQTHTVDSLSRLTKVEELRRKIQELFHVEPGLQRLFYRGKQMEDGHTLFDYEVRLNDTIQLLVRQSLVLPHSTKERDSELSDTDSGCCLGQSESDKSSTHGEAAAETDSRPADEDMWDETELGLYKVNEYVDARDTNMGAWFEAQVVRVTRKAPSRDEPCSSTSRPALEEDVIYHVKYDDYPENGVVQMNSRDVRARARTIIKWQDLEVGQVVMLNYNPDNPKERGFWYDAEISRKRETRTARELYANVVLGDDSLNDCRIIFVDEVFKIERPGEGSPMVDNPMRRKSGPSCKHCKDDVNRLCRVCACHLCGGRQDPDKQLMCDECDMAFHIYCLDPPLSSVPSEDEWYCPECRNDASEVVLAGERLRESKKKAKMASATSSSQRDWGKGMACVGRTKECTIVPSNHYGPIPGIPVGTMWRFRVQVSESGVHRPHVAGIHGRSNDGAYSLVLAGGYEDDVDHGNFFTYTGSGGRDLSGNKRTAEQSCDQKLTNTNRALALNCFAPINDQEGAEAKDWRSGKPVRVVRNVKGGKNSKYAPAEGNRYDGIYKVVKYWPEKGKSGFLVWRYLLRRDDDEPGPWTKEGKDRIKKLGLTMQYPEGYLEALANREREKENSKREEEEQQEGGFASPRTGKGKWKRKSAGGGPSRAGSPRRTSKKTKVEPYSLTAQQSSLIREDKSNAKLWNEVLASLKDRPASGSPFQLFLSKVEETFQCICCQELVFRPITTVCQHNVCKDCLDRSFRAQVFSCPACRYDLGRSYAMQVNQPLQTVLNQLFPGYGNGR
ABHD5-PLIN5 inh = ABHD5-PLIN5 protein interaction inhibition. Q00G26+Q8WTS1. 0.78% of 360,000 active. Split G. princeps luciferase complementation, luminescence, 4 h. inhibition, % at 4 µM;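 active means inhibition above the mean inhibition across every tested compound plus 3 SD, cut at about 22% in these data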;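 further: 0% = DMSO only wells and the 100% control is not disclosed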
MBD2 DNA inh = inhibitors of human MBD2 binding to methylated oligonucleotide; TR-FRET; 0.31% of 370,000 active; inhibition, % at 4.4 µM; in the data active means inhibition above about 13%
Beta2AR agonist = activates human beta-2 adrenergic receptor causing internalization; Am2.2-beta2AR cells, FAP receptor internalization, flow cytometry; response, % (no concentration beside the values); P07550; AID 504454; 0.43% of 340,000 active;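 active means response above a set limit, near 3 SD of response in nonfluorescent compounds, cut at about 42% in these data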
UHRF1 ctr MBD2 = inhibits human UHRF1 binding to methylated oligonucleotide, MBD2 counter-screen | shares compounds with MBD2 DNA inh | TR-FRET | inhibition, % at 4.4 µM | 25% of 1,000 active;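 further: UHRF1 SRA domain binding a labeled hemimethylated CpG hairpin DNA; 0% = vehicle only and 100% = reference inhibitor with vehicle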
MBD2 confirm = confirmation of human MBD2-DBD methylated oligonucleotide binding inhibitors | shares compounds with MBD2 DNA inh | TR-FRET MBD2-DBD binding to methylated oligonucleotide | inhibition, % at 4.4 µM | 26% of 1,000 active; in the data active means inhibition above about 14%
An asterisk follows results filed as active; / = no result given. Unless noted, no stated cut-off is given here; in the data, active means inhibition above about 21%; inactive means the rest.

SMILES	Rin1-Abl PPI inh	Arr AP2 block	UHRF1 MBD2 ctr	ABHD5-PLIN5 inh	MBD2 DNA inh	Beta2AR agonist	UHRF1 ctr MBD2	MBD2 confirm
CCOc1ccc(C2SCC(=O)N2c2c(C)n(C)n(-c3ccccc3)c2=O)cc1 (stereo not drawn)	-3.2	6.5	5.9	0.4	16.0*	-2.2	9.8	3.3
CCOC(=O)C1Nc2ccc(C(=O)O)cc2C2C=CCC12 (stereo not drawn)	4.6	13.6	71.9*	17.2	26.6*	-6.8	48.3*	10.9
FC(F)(F)C1=Nc2cccc3cccc(c23)N1	0.8	12.2	54.1*	-3.1	33.8*	81.6*	9.1	1.8
COc1ccccc1NC(=O)Nc1ccc(CC#N)cc1	-3.4	3.5	-2.5	-3.5	60.4*	-6.4	8.1	1.9
COc1ccc(-c2cc(-c3ccccc3)c(C#N)c(=S)[nH]2)cc1	-0.7	-2.8	2.2	-9.1	21.1*	0.1	6.9	3.5
O=C1C=C(c2ccoc2)N2CCC[C@H]2C1	4.0	-2.9	-4.9	3.5	35.9*	-3.8	8.6	1.3
O=C(Nc1ccc2ccccc2c1)NC1CCCCN(Cc2ccc(Cl)cc2)C1=O (stereo not drawn)	/	/	2.1	/	1.5	/	/	/
O=C1c2c(O)cccc2Cc2cccc(O)c21	1.6	7.6	-2.8	-0.6	-5.5	-1.1	/	/
CCOC(=O)C1=C(COC(=O)c2cccnc2Cl)NC(=O)NC1C (stereo not drawn)	1.2	2.7	-2.0	-8.0	19.1*	-2.1	1.5	3.5
CNS(=O)(=O)c1cccc(C(=O)OCC(=O)Nc2ccccc2F)c1	2.2	19.4	25.7*	14.8	16.7*	4.4	4.1	1.8
COC(=O)C1CN(CC(C)C)CCS(=O)(=O)N1Cc1ccc(Cl)cc1 (stereo not drawn)	/	/	-0.8	/	-5.8	/	/	/
CCc1c(C)nc(SCC(=O)Nc2c(C)n(C)n(-c3ccccc3)c2=O)[nH]c1=O	-2.1	-0.2	0.9	2.7	19.8*	10.4	6.5	1.4
COc1ccc(S(=O)(=O)N2CCN(C(=O)CCc3c[nH]c4ccccc34)CC2)cc1	-3.2	-11.2	2.1	-1.6	47.6*	2.5	5.8	5.2
O=C(O)c1ccc(-n2cccc2/C=C2/SC(=O)N(CC(=O)N3CCCC3)C2=O)cc1	0.3	-12.8	76.0*	4.3	43.8*	-6.5	85.4*	49.0*
CC(C)(C)C(=O)NC1CCN(S(=O)(=O)c2ccccc2F)CC1	-0.5	51.2	-0.8	3.3	14.6*	5.2	6.8	2.6
C=CCN(C)C(C#CCCCC)c1ccccc1 (stereo not drawn)	/	/	-1.0	/	1.3	/	/	/
COc1ccc(S(=O)(=O)N(C)C[C@H]2Oc3ccc(NC(=O)C4CCCCC4)cc3C(=O)N([C@H](C)CO)C[C@@H]2C)cc1	7.8	/	3.5	2.7	3.1	-12.0	/	/
O=C(C[n+]1ccc2ccccc2c1)c1cccc2ccccc12	-5.3	-9.9	-7.4	2.9	-6.1	16.2	/	/
c1ccc(Cn2ccc3ccc(-c4ccc5ccn(Cc6cccc(-c7cccs7)c6)c5c4)cc32)cc1	/	/	-0.5	/	1.8	/	/	/
CCn1cc(/C=C(\NC(=O)c2ccccc2OC)C(=O)NCCN2CCOCC2)c2ccccc21	-2.9	/	-1.3	-1.7	15.6*	/	3.9	1.2
O=[N+]([O-])c1ccc2c(c1)CCCO[C@]21O[C@H](CCO)C[C@H](O)[C@H]1O	/	/	-2.9	/	-4.0	/	/	/
COc1cc(Cl)c(C)cc1NC(=O)CSc1sc2c(O)cc(=O)[nH]c2c1C#N	3.3	-1.6	33.1*	0.8	17.5*	22.1	16.8	6.2
O=C(CC1C(=O)NCCN1Cc1ccc(F)cc1)NCCOc1cccnc1 (stereo not drawn)	-1.7	4.1	-0.7	-2.0	-0.7	-21.9	/	/
O=c1ccc2[n+]([O-])c3ccc(O)cc3oc-2c1	2.1	41.1	78.1*	6.9	28.1*	3.8	72.7*	31.1*
CCN(CC#CCC(O)(c1ccccc1)C1CCCC1)C(C)C (stereo not drawn)	1.4	-9.8	0.6	7.7	-1.9	4.7	/	/
SMILES	Rin1-Abl PPI inh	Arr AP2 block	UHRF1 MBD2 ctr	ABHD5-PLIN5 inh	MBD2 DNA inh	Beta2AR agonist	UHRF1 ctr MBD2	MBD2 confirm
CCN(CC)C(=O)CC[C@H]1CC[C@]2(CCCN(Cc3cccnc3)C2)O1	/	/	-1.5	/	2.8	/	/	/
COc1ccc(N2CC(C(=O)OCC(=O)Nc3cc(C)on3)CC2=O)cc1 (stereo not drawn)	1.7	-21.9	41.1*	1.8	19.6*	4.9	9.7	2.5
O=C(NCc1nc(-c2ccccc2)no1)c1ccc2c(c1)OCO2	0.5	3.0	-1.2	-0.4	-5.4	0.1	/	/
COc1ccccc1N1CCN(C(=O)C(C)CS(=O)(=O)c2ccc3c(c2)NC(=O)CS3)CC1 (stereo not drawn)	2.7	-1.4	82.7*	-9.7	76.5*	2.0	15.2	7.8
CC(C)(C)Cc1c(-c2ccco2)nc2ccc(Cl)cn12	5.3	/	3.9	14.8	5.3	/	/	/
N#Cc1ccccc1CN1C(=O)S/C(=C/c2cccn2-c2ccc(C(=O)O)cc2)C1=O	-1.1	0.2	10.2	0.1	8.7	11.9	/	/
CC(=O)Nc1ccc(/C=N\NC(=O)c2cccc(S(=O)(=O)N(C)C)c2)cc1	/	/	-1.6	/	-2.3	/	/	/
CCCSc1nc(C)c(-c2csc(C(C#N)=C3CCCC3)n2)cc1C#N	-3.2	-2.2	16.7	0.0	16.2*	-1.2	7.3	6.5
O=C(c1cc2ccccc2o1)N1CCN(c2ccccc2Cl)CC1	1.3	33.0	3.2	4.6	-2.5	-0.3	/	/
O=C(O)CSc1ncn[nH]1	1.3	12.5	15.3	-5.3	13.5*	2.0	7.0	0.6

Screening results (PubChem BioAssay)
